The source of these data is ChEMBL document CHEMBL2029283, “Disubstituted 1,8-dipyrazolcarbazole derivatives as a new type of c-myc G-quadruplex binding ligands” (Bioorg Med Chem, 2012).

The subject of assay [1] is Nucleic Acid. Kind of assay: Binding affinity to c-myc G-quadruplex DNA FPu18T assessed as change in melting temperature at 1 uM by FRET-melting assay in presence of excess duplex oligomer ds26. Type of assay: nucleic-acid assay. The method, boiled down: (§1)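 FRET melting of FAM/TAMRA-labelled oligonucleotides (FPu18T, F21T or duplex F10T), each 0.2 μM, with compound 1.0 μM in 10 mM Tris-HCl pH 7.2 containing KCl. For competition, excess ds26 duplex (3 or 10 μM) was added.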

Assay [2] concerns NCI-H460. Kind of assay: Cytotoxicity against human NCI-H460 cells after 48 hrs by MTT assay. It is filed as functional, cell-based. Particulars: NCI-H460, 48 h. In a few lines: (§2)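 Cells kept in RPMI-1640 with 10% FBS, seeded at 1.0 × 10^ cells per well and exposed to graded compound for 48 h at 37 °C in 5% CO2. MTT (5 mg/mL solution) was then added for 4 h, formazan dissolved in DMSO, and OD read at 570 nm. Tests were run in triplicate, and IC50 was derived from mean OD versus concentration curves.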

In assay [3] the target is Nucleic Acid. Kind of assay: Binding affinity to biotinylated-telomeric G-quadruplex DNA HTG21 by SPR assay. Type of assay: nucleic-acid assay. The method, boiled down: (§3)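 SPR with biotinylated DNA captured to about 1000 RU in flow cells 1 and 2, the third left blank as reference. Running buffer was 50 mM Tris-HCl pH 7.2, 100 mM KCl. Ligand at 0.3125–10 μM was injected for 150 s association and 300 s dissociation at 25 °C, with 1 M NaCl regeneration. Blank-subtracted sensorgrams were fitted with a Langmuir kinetic model.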

The test system of assay [4] is Nucleic Acid. Kind of assay: Binding affinity to c-myc G-quadruplex DNA FPu18T assessed as change in CD spectra at 25 uM by CD spectrophotometric analysis in presence of 100 mM K+ ions. Type of assay: nucleic-acid assay. In a few lines:
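CD spectra of Pu18 (5 μM) with ligand at 25 μM in 10 mM Tris-HCl pH 7.2 plus 100 mM KCl. Samples were heated to 95 °C, slowly cooled and held at 4 °C for ≥6 h. Spectra were recorded over 220–450 nm with 1 nm bandwidth and 0.5 s per point, averaging two scans.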

Assay [5] has as its system ECV-304. Kind of assay: Cytotoxicity against human ECV304 cells after 48 hrs by MTT assay. Type of assay: cell-based. The conditions noted are these: ECV-304, 48 h. The method, boiled down: as §2
The subject of assay [6] is Nucleic Acid. Kind of assay: Binding affinity to human telomeric G-quadruplex DNA F21T assessed as change in melting temperature at 1 uM by FRET-melting assay. It is filed as nucleic-acid assay. The method, boiled down:
as §1

Assay [7] relates to Nucleic Acid. Kind of assay: Selectivity ratio of Kd for biotinylated-telomeric G-quadruplex DNA HTG21 to Kd for biotinylated-c-myc G-quadruplex DNA FPu18T. Type of assay: nucleic-acid assay. The method, boiled down: as §3
Assay [8] has as its system Nucleic Acid. Kind of assay: Binding affinity to biotinylated-duplex DNA at 20 uM by SPR assay. Type of assay: nucleic-acid assay.
The target in assay [9] is Nucleic Acid. Kind of assay: Binding affinity to biotinylated-c-myc G-quadruplex DNA FPu18T by SPR assay. Type of assay: nucleic-acid assay. The method, boiled down:
as §3

In assay [10] the target is Nucleic Acid. Kind of assay: Binding affinity to G-quadruplex DNA Pu27 assessed as inhibition of hybridization with complementary strand after 3 mins by PCR-stop assay. It is filed as nucleic-acid assay. In a few lines:
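Taq polymerase-stop on Pu27 with its complementary strand, each oligomer 10 μM, in 1× PCR buffer with 0.16 mM dNTP, 2.5 U Taq and graded compound. Cycling was 94 °C 3 min, then 30 cycles of 94 °C 30 s, […] 30 s, 72 °C 30 s. Products were run on 15% nondenaturing PAGE in TBE and silver stained. IC50 was taken for inhibition of amplification.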

For assay [11], the system named is HL-60. Kind of assay: Cytotoxicity against human HL60 cells after 48 hrs by MTT assay. It is filed as functional, cell-based. The conditions noted are these: HL-60, 48 h. In a few lines: as §2
In assay [12] the test system is Nucleic Acid. Kind of assay: Binding affinity to duplex DNA F10T assessed as change in melting temperature at 1 uM by FRET-melting assay. It is filed as nucleic-acid assay. In a few lines: as §1
Assay [13] concerns Nucleic Acid. Kind of assay: Binding affinity to c-myc G-quadruplex DNA FPu18T assessed as change in melting temperature at 1 uM by FRET-melting assay. Type of assay: nucleic-acid assay. The method, boiled down:
as §1

Assay [14] has as its system HepG2. Kind of assay: Cytotoxicity against human HepG2 cells after 48 hrs by MTT assay. It is filed as functional, cell-based. The conditions noted are these: HepG2, 48 h. In a few lines:
as §2

Assay [15] concerns Nucleic Acid. Kind of assay: Binding affinity to biotinylated-c-myc G-quadruplex DNA FPu18T at 20 uM by SPR assay. It is filed as nucleic-acid assay.
Assay [16] deals with Nucleic Acid. Kind of assay: Binding affinity to biotinylated-telomeric G-quadruplex DNA HTG21 at 20 uM by SPR assay. Type of assay: nucleic-acid assay.
In assay [17] the test system is Ramos. Kind of assay: Suppression of c-myc mRNA level in human Ramos cells expressing NHE III1 at 10 uM by RT-PCR analysis. It is filed as functional, cell-based. The method, boiled down:
(§4)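 Ramos or CA46 cells were seeded at 100,000 per well and treated for 4 days with 1, 2.5, 5 or 10 μM compound or DMSO. Total RNA was extracted in Redzol and reverse-transcribed with oligo dT18 at 42 °C for 1 h. c-myc (91 bp) and β-actin (541 bp) were PCR-amplified and run on 1% agarose. Densitometry values were normalized to β-actin.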

The test system of assay [18] is CA46. Kind of assay: Decrease in c-myc expression in promoter element P1 and P2-deficient human CA46 cells by RT-PCR analysis. Type of assay: functional, cell-based. The method, boiled down:
as §4

Assay [19] concerns Ramos. Kind of assay: Decrease in c-myc expression in human Ramos cells expressing NHE III1 at 2.5 uM by RT-PCR analysis. It is filed as functional, cell-based. In a few lines: as §4
In assay [20] the test system is Nucleic Acid. Kind of assay: Binding affinity to c-myc G-quadruplex DNA FPu18T assessed as conformational changes at 25 uM by CD spectrophotometric analysis in absence of K+ ions. Type of assay: nucleic-acid assay. The method, boiled down:
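CD spectra of Pu18 (5 μM) with ligand at 25 μM in 10 mM Tris-HCl pH 7.2 with no KCl. Samples were annealed from 95 °C and held at 4 °C for ≥6 h. Spectra were recorded over 220–450 nm with 1 nm bandwidth, averaging two scans.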

Each structure is given as a SMILES string. The source made the active and inactive calls. No cut-off for these calls is given here.

`O=C(CCN1CCCC1)Nc1cc(-n2cccn2)c2[nH]c3c(-n4cccn4)cc(NC(=O)CCN4CCCC4)cc3c2c1`: the result in assay [1] and in [4] was Active. For the same compound, the IC50 in [2] worked out at 3.5 µM; in assay [5], 25.2 µM; in assay [10], 3.6 µM; in assay [11], 2.2 µM; in assay [14] it was 4.2 µM. For the same compound, the values for the Kd in assay [3] and in assay [9] were 2.64 µM and 0.131 µM, respectively. The ΔTm is 10.7 °C in assay [6], 0.5 °C in [12] and 15.1 °C in [13]. Moreover, in assay [7], the Ratio was > 20. The result in [8] was inactive.

Regarding `CCN(CC)CCC(=O)Nc1cc(-n2cccn2)c2[nH]c3c(-n4cccn4)cc(NC(=O)CCN(CC)CC)cc3c2c1`, the result in assay [1] and in assay [4] was Active. In addition, the IC50 in assay [2] was found to be 2.6 µM; in [5], 23.3 µM; in assay [10], 6.3 µM; in assay [11] it was 1.9 µM; in [14] it was 2.7 µM. Besides, the dissociation constant (Kd) in assay [3] was determined as 2.59 µM; in assay [9], 0.233 µM. For the same compound, the ΔTm in assay [6] turned out to be 11.9 °C; in assay [12], 0.3 °C; in [13] it was 18.1 °C. The result in assay [8] was inactive.

For `O=C(CN1CCCCC1)Nc1cc(-n2cccn2)c2[nH]c3c(-n4cccn4)cc(NC(=O)CN4CCCCC4)cc3c2c1`, the result in assay [1] was Active. Also, the half-maximal inhibitory concentration (IC50) was 3.3 µM in assay [2]; 27.3 µM in assay [5]; > 20 µM in assay [10]; 2.4 µM in assay [11]; 5.6 µM in assay [14]. In addition, the Kd in assay [3] amounted to 8.07 µM; in assay [9], 1.46 µM. Also, the values for the shift in melting temperature (ΔTm) in assay [6], in [12] and in assay [13] were 4 °C, 0.1 °C and 5.5 °C, respectively. Moreover, the outcome in [8] was inactive.

Consider `O=C(CCN1CCOCC1)Nc1cc(-n2cccn2)c2[nH]c3c(-n4cccn4)cc(NC(=O)CCN4CCOCC4)cc3c2c1`, for which the outcome in [1] was Active. Further, the outcome in assay [15], in [16] and in assay [8] was inactive. The 50% inhibitory concentration (IC50) in assay [2] was 2.8 µM; in assay [5], 26.2 µM; in assay [10], > 20 µM; in assay [11], 1.7 µM; in assay [14], 6.9 µM. For the same compound, the thermal shift (ΔTm) in [6] turned out to be 4.2 °C; in [12], 0.3 °C; in [13], 7.3 °C.

Turning to `CCN(CC)CC(=O)Nc1cc(-n2cccn2)c2[nH]c3c(-n4cccn4)cc(NC(=O)CN(CC)CC)cc3c2c1`, in assay [1], the outcome was Active. Besides, the half-maximal inhibitory concentration (IC50) is 2.5 µM in assay [2]; 22.8 µM in assay [5]; > 20 µM in assay [10]; 2 µM in assay [11]; 3 µM in assay [14]. Also, the values for the Kd in assay [3] and in assay [9] were 6.86 µM and 2.03 µM, respectively. Besides, the ΔTm in [6] amounted to 3.6 °C; in [12], 0.6 °C; in assay [13], 7.4 °C. In addition, the outcome in assay [8] was inactive.

As for `O=C(CN1CCOCC1)Nc1cc(-n2cccn2)c2[nH]c3c(-n4cccn4)cc(NC(=O)CN4CCOCC4)cc3c2c1`, the outcome in assay [1] was Active. The outcome in assay [15], in assay [16] and in assay [8] was inactive. Besides, the 50% inhibitory concentration (IC50) is 3.9 µM in [2]; 29.3 µM in [5]; > 20 µM in [10]; 3.9 µM in assay [11]; 6.1 µM in assay [14]. The values for the thermal shift (ΔTm) in assay [6], in [12] and in [13] were 1.2 °C, 0.2 °C and 4.4 °C, respectively.

For `O=C(CCN1CCCCC1)Nc1cc(-n2cccn2)c2[nH]c3c(-n4cccn4)cc(NC(=O)CCN4CCCCC4)cc3c2c1`, the result in [1], in assay [17], in assay [4], in assay [19] and in assay [20] was Active. Further, the IC50 in assay [2] was 2.7 µM; in [5], 25 µM; in assay [10] it was 4.9 µM; in assay [11] it was 1.2 µM; in assay [14], 5.1 µM. Moreover, the Kd in assay [3] was 1.88 µM; in [9], 0.135 µM. In addition, the result in assay [18] and in assay [8] was inactive. In addition, the ΔTm in assay [6] came out at 9.7 °C; in [12] it was 0.3 °C; in assay [13], 12.1 °C.

On to `O=C(CN1CCCC1)Nc1cc(-n2cccn2)c2[nH]c3c(-n4cccn4)cc(NC(=O)CN4CCCC4)cc3c2c1`, for which the result in [1] was Active. Besides, the 50% inhibitory concentration (IC50) in [2] was 2.7 µM; in [5], 22.2 µM; in assay [10], 5.2 µM; in [11], 1.9 µM; in assay [14] it was 2.7 µM. Further, the Kd worked out at 2.97 µM in [3] and 0.694 µM in assay [9]. Besides, the values for the shift in melting temperature (ΔTm) in [6], in [12] and in assay [13] were 6.3 °C, 0.3 °C and 9.3 °C, respectively. In addition, in assay [8], the outcome was inactive.
